Results taken from ChEMBL document CHEMBL3792346, “Thiazolino 2-Pyridone Amide Inhibitors of Chlamydia trachomatis Infectivity” (J Med Chem, 2016).

Key:
[1] = Cytotoxicity against human HeLa cells assessed as cell viability at 10 uM after 48 hrs by resazurin assay relative to control; format: cell-based; conditions: read-out: Activity
Procedure, shortened: (§1)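 Uninfected HeLa seeded in RPMI, next day switched to colorless DMEM with 10% FBS, 2 mM glutamine; compounds added in triplicate, 48 h at 37 °C; resazurin added, 3 h at 37 °C dark; fluorescence ex 535/em 595 nm; cell-free wells with compound check direct resazurin reduction; mean of three experiments in triplicate, SD over nine replicates.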

[2] = tested on: Chlamydia trachomatis; assay: Antimicrobial activity against Chlamydia trachomatis serovar LGV-L2 infected in human HeLa cells assessed as concentration require to reduce relative inclusion forming units by 95% after 48 hrs; format: functional
Procedure, shortened: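 HeLa cells infected with LGV-L2 at MOI 0.1-0.5; compounds added at 1 hpi, tested at 2.5 µM then 5 or 10 µM or 1, 0.5, 0.25, 0.1 µM; after ~48 h, osmotic lysis, SPG restored, 10-fold dilutions reinfect fresh HeLa; IFUs counted by automated imaging versus DMSO; Reinfect95 = lowest concentration consistently giving 95% IFU reduction; ≥2 experiments in triplicate.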

[3] = tested on: Chlamydia trachomatis; assay: Antimicrobial activity against Chlamydia trachomatis serovar LGV-L2 infected in human HeLa cells assessed as decrease in relative inclusion forming units measured 44 to 48 hrs post infection by DAPI staining-based assay; format: functional, organism-based
Procedure, shortened: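 HeLa229 cells infected with serovar LGV-L2 at MOI 0.3; compounds in DMSO added at 1 hpi as 8-step halving dilutions from 2 to 0.0156 µM; after 44-48 h, osmotic lysis with cold water, SPG restored, lysate 10-fold serially diluted onto fresh HeLa; after 44-48 h, methanol-fixed, anti-Chlamydia/FITC stained, IFUs counted by automated scanner relative to DMSO; EC50 by nonlinear regression, ≥3 independent experiments.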

[4] = Cytotoxicity against human HeLa cells assessed as cell viability at 25 uM after 48 hrs by resazurin assay relative to control; format: cell-based; conditions: read-out: Activity; procedure, shortened: as §1
[5] = tested on: Chlamydia trachomatis; assay: Antimicrobial activity against Chlamydia trachomatis serovar D infected in human HeLa cells assessed as decrease in relative inclusion forming units measured 44 to 48 hrs post infection by DAPI staining-based assay; format: functional, organism-based

Compound `CCc1cccc(NC(=O)C2CSc3c(C4CC4)c(Cc4cccc5ccccc45)cc(=O)n32)c1` (stereo not drawn) has a viability at 48 h, 10 µM [1] of 100% and an Activity [2] of 2.5 µM.
For `COc1ccc(NC(=O)C2CSc3c(C4CC4)c(Cc4cccc5ccccc45)cc(=O)n32)cc1` (stereo not drawn), the viability at 48 h, 10 µM [1] was 100% and the Activity [2] was 2.5 µM.
`O=C(Nc1ccncn1)C1CSc2c(C3CC3)c(Cc3cccc4ccccc34)cc(=O)n21` (stereo not drawn) gave a viability at 48 h, 10 µM [1] of 92% and an Activity [2] of 2.5 µM.
Compound `Cc1ccc(NC(=O)C2CSc3c(C4CC4)c(Cc4ccc(Cl)cc4)cc(=O)n32)cc1` (stereo not drawn) has a viability at 48 h, 10 µM [1] of 89% and an Activity [2] of 1 µM.
Work on `O=C(Nc1ccc(F)cc1)C1CSc2c(C3CC3)c(Cc3cccc4ccccc34)cc(=O)n21` (stereo not drawn) yielded a viability at 48 h, 10 µM [1] of 98% and an Activity [2] of 2.5 µM.
In the case of `Cc1cccc(NC(=O)C2CSc3c(C4CC4)c(Cc4cccc5ccccc45)cc(=O)n32)c1` (stereo not drawn), the EC50 [3] is reported as 102 nM, the viability at 48 h, 25 µM [4] is reported as 100% and the viability at 48 h, 10 µM [1] is reported as 99%. It also gave an Activity [2] of 1 µM.
`Cc1ccc(NC(=O)C2CSc3c(C4CC4)c(Cc4cccc5ccccc45)cc(=O)n32)cc1` (stereo not drawn) showed a viability at 48 h, 10 µM [1] of 97% and an Activity [2] of 2.5 µM.
Work on `O=C(Nc1ccccc1)[C@H]1CSc2c(C3CC3)c(Cc3cccc4ccccc34)cc(=O)n21` yielded a viability at 48 h, 10 µM [1] of 100% and an Activity [2] of 2.5 µM.
In the case of `COc1cccc(NC(=O)C2CSc3c(C4CC4)c(Cc4cccc5ccccc45)cc(=O)n32)c1` (stereo not drawn), the viability at 48 h, 10 µM [1] is reported as 98% and the Activity [2] is reported as 2.5 µM.
In the case of `O=C(Nc1ccccn1)C1CSc2c(C3CC3)c(Cc3cccc4ccccc34)cc(=O)n21` (stereo not drawn), the viability at 48 h, 10 µM [1] is reported as 90% and the Activity [2] is reported as 10 µM.
In the case of `CON(C)C(=O)C1CSc2c(C3CC3)c(Cc3cccc4ccccc34)cc(=O)n21` (stereo not drawn), the viability at 48 h, 10 µM [1] is reported as 88% and the Activity [2] is reported as greater than 10 µM.
For `O=C(C1CSc2c(C3CC3)c(Cc3cccc4ccccc34)cc(=O)n21)N1CCCCC1` (stereo not drawn), the viability at 48 h, 10 µM [1] was 86% and the Activity [2] was greater than 10 µM.
`Cc1cc(=O)n2c(c1C1CC1)SCC2C(=O)Nc1ccccc1` (stereo not drawn) gave a viability at 48 h, 10 µM [1] of 99% and an Activity [2] of 10 µM.
Work on `Cc1ccc(Cc2cc(=O)n3c(c2C2CC2)SCC3C(=O)Nc2ccccc2)cc1C` (stereo not drawn) yielded a viability at 48 h, 10 µM [1] of 91% and an Activity [2] of 2.5 µM.
`CN(C(=O)C1CSc2c(C3CC3)c(Cc3cccc4ccccc34)cc(=O)n21)c1ccccc1` (stereo not drawn) showed a viability at 48 h, 10 µM [1] of 96% and an Activity [2] of 5 µM.
Work on `O=C(Nc1ccccc1F)C1CSc2c(C3CC3)c(Cc3cccc4ccccc34)cc(=O)n21` (stereo not drawn) yielded a viability at 48 h, 10 µM [1] of 96% and an Activity [2] of 2.5 µM.
Work on `O=C(Nc1cccc(F)c1)C1CSc2c(C3CC3)c(Cc3cccc4ccccc34)cc(=O)n21` (stereo not drawn) yielded a viability at 48 h, 10 µM [1] of 96% and an Activity [2] of 2.5 µM.
For `Cc1cccc(NC(=O)C2CSc3c(C4CC4)c(Cc4cccc5ccccc45)c(N)c(=O)n32)c1` (stereo not drawn), the EC50 [3] was 147 nM, the viability at 48 h, 25 µM [4] was 97% and the viability at 48 h, 10 µM [1] was 98%. It also gave an Activity [2] of 1 µM and an EC50 [5] of 124 nM.
`O=C(Nc1ccccc1)C1CSc2c(C3CC3)c(Cc3ccccc3)cc(=O)n21` (stereo not drawn) gave a viability at 48 h, 10 µM [1] of 96% and an Activity [2] of 2.5 µM.
With `Cc1ccc(NC(=O)C2CSc3c(C4CC4)c(Cc4cccc(C)c4C)cc(=O)n32)cc1` (stereo not drawn) the viability at 48 h, 10 µM [1] was 95% and the Activity [2] was 1 µM.
In the case of `O=C(Nc1cccnc1)C1CSc2c(C3CC3)c(Cc3cccc4ccccc34)cc(=O)n21` (stereo not drawn), the viability at 48 h, 10 µM [1] is reported as 77% and the Activity [2] is reported as 10 µM.
In the case of `O=C(Nc1ccccc1)C1CSc2c(C3CC3)c(Cc3cccc4ncccc34)cc(=O)n21` (stereo not drawn), the viability at 48 h, 10 µM [1] is reported as 91% and the Activity [2] is reported as 10 µM.
Compound `CN1CCN(C(=O)C2CSc3c(C4CC4)c(Cc4cccc5ccccc45)cc(=O)n32)CC1` (stereo not drawn) has a viability at 48 h, 10 µM [1] of 96% and an Activity [2] greater than 10 µM.
`COc1ccc(Cc2cc(=O)n3c(c2C2CC2)SCC3C(=O)Nc2ccccc2)cc1` (stereo not drawn) showed a viability at 48 h, 10 µM [1] of 103% and an Activity [2] of 2.5 µM.
`Cc1cccc(Cc2cc(=O)n3c(c2C2CC2)SCC3C(=O)Nc2ccccc2)c1C` (stereo not drawn) gave a viability at 48 h, 10 µM [1] of 91% and an Activity [2] of 2.5 µM.
`Nc1c(Cc2cccc3ccccc23)c(C2CC2)c2n(c1=O)C(C(=O)Nc1ccncn1)CS2` (stereo not drawn) showed a viability at 48 h, 25 µM [4] of 88%, a viability at 48 h, 10 µM [1] of 99% and an Activity [2] of 2.5 µM.
`Cc1ccc(NC(=O)C2CSc3c(C4CC4)c(Cc4cccc5ccccc45)c(N)c(=O)n32)cc1` (stereo not drawn) gave an EC50 [3] of 140 nM, a viability at 48 h, 25 µM [4] of 98% and a viability at 48 h, 10 µM [1] of 98%. The Activity [2] was 0.25 µM and the EC50 [5] was 99 nM.
Compound `O=C(O)c1c(Cc2cccc3ccccc23)c(C2CC2)c2n(c1=O)C(C(=O)Nc1ccccc1)CS2` (stereo not drawn) has a viability at 48 h, 10 µM [1] of 103% and an Activity [2] greater than 10 µM.
Compound `O=C(Nc1ccccc1)[C@@H]1CSc2c(C3CC3)c(Cc3cccc4ccccc34)c(CN3CCOCC3)c(=O)n21` has a viability at 48 h, 10 µM [1] of 99% and an Activity [2] of 5 µM.
With `NS(=O)(=O)c1ccc(NC(=O)C2CSc3c(C4CC4)c(Cc4cccc5ccccc45)cc(=O)n32)cc1` (stereo not drawn) the viability at 48 h, 10 µM [1] was 95% and the Activity [2] was 10 µM.
`O=C(Nc1cccc(Cl)c1)C1CSc2c(C3CC3)c(Cc3cccc4ccccc34)cc(=O)n21` (stereo not drawn) gave a viability at 48 h, 10 µM [1] of 100% and an Activity [2] of 2.5 µM.
In the case of `O=C(Nc1ccncc1)C1CSc2c(C3CC3)c(Cc3cccc4ccccc34)cc(=O)n21` (stereo not drawn), the viability at 48 h, 10 µM [1] is reported as 69% and the Activity [2] is reported as 5 µM.
Compound `Cc1cccc(Cc2cc(=O)n3c(c2C2CC2)SCC3C(=O)Nc2ccccc2)c1` (stereo not drawn) has a viability at 48 h, 10 µM [1] of 87% and an Activity [2] of 2.5 µM.
`O=C(Nc1nccs1)C1CSc2c(C3CC3)c(Cc3cccc4ccccc34)cc(=O)n21` (stereo not drawn) gave a viability at 48 h, 10 µM [1] of 96% and an Activity [2] of 5 µM.
`O=C(Nc1ccccc1)C1CSc2c(C3CC3)c(Cc3ccc(Cl)cc3)cc(=O)n21` (stereo not drawn) showed a viability at 48 h, 10 µM [1] of 94% and an Activity [2] of 2.5 µM.
For `O=C(Nc1ccccc1)[C@@H]1CSc2c(C3CC3)c(Cc3cccc4ccccc34)cc(=O)n21`, the viability at 48 h, 10 µM [1] was 100% and the Activity [2] was 2.5 µM.
`O=C(C1CSc2c(C3CC3)c(Cc3cccc4ccccc34)cc(=O)n21)N1CCOCC1` (stereo not drawn) gave a viability at 48 h, 10 µM [1] of 90% and an Activity [2] greater than 10 µM.
For `O=C(NC1CCCCC1)C1CSc2c(C3CC3)c(Cc3cccc4ccccc34)cc(=O)n21` (stereo not drawn), the viability at 48 h, 10 µM [1] was 88% and the Activity [2] was 10 µM.
In the case of `O=C(Nc1cccc(C(F)(F)F)c1)C1CSc2c(C3CC3)c(Cc3cccc4ccccc34)cc(=O)n21` (stereo not drawn), the viability at 48 h, 10 µM [1] is reported as 95% and the Activity [2] is reported as 2.5 µM.
`O=C(Nc1ccc(Cl)cc1)C1CSc2c(C3CC3)c(Cc3cccc4ccccc34)cc(=O)n21` (stereo not drawn) gave a viability at 48 h, 10 µM [1] of 94% and an Activity [2] of 2.5 µM.
Compound `NC(=O)c1ccc(NC(=O)C2CSc3c(C4CC4)c(Cc4cccc5ccccc45)c(N)c(=O)n32)cc1` (stereo not drawn) has a viability at 48 h, 10 µM [1] of 103% and an Activity [2] greater than 10 µM.
In the case of `O=C(NCc1ccccc1)C1CSc2c(C3CC3)c(Cc3cccc4ccccc34)cc(=O)n21` (stereo not drawn), the viability at 48 h, 10 µM [1] is reported as 93% and the Activity [2] is reported as 2.5 µM.
Work on `CNC(=O)C1CSc2c(C3CC3)c(Cc3cccc4ccccc34)cc(=O)n21` (stereo not drawn) yielded a viability at 48 h, 10 µM [1] of 93% and an Activity [2] of 10 µM.
Work on `O=C(Nc1ccccc1)C1CSc2c(C3CC3)c(Cc3cccc(Cl)c3Cl)cc(=O)n21` (stereo not drawn) yielded a viability at 48 h, 10 µM [1] of 85% and an Activity [2] of 2.5 µM.
Compound `NC(=O)c1ccc(NC(=O)C2CSc3c(C4CC4)c(Cc4cccc5ccccc45)cc(=O)n32)cc1` (stereo not drawn) has a viability at 48 h, 10 µM [1] of 98% and an Activity [2] of 2.5 µM.
With `CNC(=O)c1cccc(NC(=O)C2CSc3c(C4CC4)c(Cc4cccc5ccccc45)cc(=O)n32)c1` (stereo not drawn) the viability at 48 h, 10 µM [1] was 93% and the Activity [2] was 10 µM.
In the case of `O=C(Nc1ccccc1)C1CSc2c(C3CC3)c(Cc3cccc4ccccc34)cc(=O)n21` (racemic), the viability at 48 h, 10 µM [1] is reported as 100% and the Activity [2] is reported as 2.5 µM.
